This is a sample that favours compounds with a hit; in the whole collection about 1.9% have one here.
MC4R barr agon – agonists of human melanocortin 4 receptor (MC4R) beta-arrestin; P32245; U2OS MC4R beta-arrestin complementation, luminescence; percent of melanotan II response, DMSO zero; activation, % at 8.9 µM; actives 0.98% (n = 360,000);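 active = activation above a per-plate cutoff, the mean activation of sample wells on that plate plus 3 SD, cut at about 8% in these data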
NOD2-RIPK2 inh – NOD2-RIPK2 protein interaction inhibition; AID 624267; CHO BLA complementation NOD2-RIPK2, CCF4 ratio; actives 0.38% (n = 360,000); inhibition, % at 4.98 µM; in the data active = inhibition above about 21%;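 note: 0% = vehicle only and 100% = reference blocker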
TLR4-MyD88 BLA – blocks binding of human TLR4 to MyD88 | inhibition, % at 8.4 µM | actives 0.18% (n = 200,000) | HeLa CL3-4 TLR4/MyD88 BLA complementation, FRET ratio | AID 861; in the data active = inhibition above about 25%;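 note: 0% = vehicle and 100% = reference inhibitor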
MC4R antag cAMP – blocks human MC4R cAMP signaling | P32245 | inhibition, % at 6.5 µM | actives 0.48% (n = 360,000) | MC4R-expressing cells, MTII-stimulated cAMP, LANCE TR-FRET;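 active = inhibition above its plate's cutoff, the mean of tested wells on that plate plus 3 SD, cut at about 29% in these data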;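 note: 0% = Melanotan II alone and 100% = Melanotan II plus saturating MCL0020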
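System: U2OS cells stably expressing human melanocortin 4 receptor (MC4R). Reagent: Melanotan II challenge after compound preincubation. Doses: 6.5 µM. Times: 30-min compound, 1-h challenge, 1-h detection, room temperature. Measured by: TR-FRET with Eu-cAMP and labeled anti-cAMP, 671 nm. Replicates: singlicate.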
NTR1 ag – agonists of human neurotensin receptor NTR1. P30989. NTR1-U2OS beta-arrestin-GFP spot imaging, agonist mode. activation, % at 20 µM. actives 0.17% (n = 330,000). AID 493036;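 active = activation at or above 40% of the spot to cytoplasm intensity ratio, with at least 20 cells analyzed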;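 note: 0% = DMSO without peptide and 100% = 100 nM NTR1 peptide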
TLR9-MyD88 inh – inhibitors of human TLR9-MyD88 binding; Q9NR96+Q99836; CHO BLA complementation TLR9-MyD88, CCF4 FRET ratio; inhibition, % at 4.98 µM; actives 0.21% (n = 340,000); AID 504734;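 active = inhibition above the mean over all tested compounds plus 3 SD, cut at about 21% in these data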;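 note: 0% = DMSO only wells and 100% = clavulanate BLA inhibitor control wells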
U2OS cAMP counter – nonselective cAMP signaling inhibitor, MC4R antagonist counter-screen; shares compounds with MC4R antag cAMP; parental U2OS, forskolin cAMP, LANCE TR-FRET; inhibition, % at 6.5 µM; actives 26% (n = 1,600);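 active = mean inhibition over triplicates above the low-control well mean plus 3 SD, set per campaign, cut at about 13% in these data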;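 note: signal is single emission at 671 nm which falls as cellular cAMP rises; 0% = forskolin-stimulated wells and 100% = buffer without forskolin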
MC4R antag conf – human MC4R cAMP antagonism confirmation; shares compounds with MC4R antag cAMP; AID 602195; MC4R-expressing cells, MTII-stimulated cAMP, TR-FRET; actives 27% (n = 1,600); inhibition, % at 6.5 µM; in the data active = inhibition above about 29%;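 note: 0% = agonist stimulated wells alone and 100% = agonist stimulated wells plus saturating reference antagonist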
MC4R barr ag – human MC4R beta-arrestin agonism confirmation; shares compounds with MC4R barr agon; U2OS MC4R beta-arrestin recruitment, luminescence; scaled DMSO 0%, Melanotan II 100%; activation, % at 8.9 µM; actives 31% (n = 2,400); AID 602192;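 active = mean activation across replicates above the hit cutoff set in the earlier primary screen, cut at about 8% in these data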
MOR DOR agonist – counter-screen for MC4R agonists: agonists of mu-delta opioid heterodimer | shares compounds with MC4R barr agon | U2OS PathHunter beta-arrestin, beta-gal luminescence; percent of deltorphin B response, DMSO zero | activation, % at 9.2 µM | actives 5.8% (n = 2,400) | AID 602194;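 active = mean activation across replicates exceeds the hit threshold derived in the earlier primary screen, cut at about 18% in these data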;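 note: 100% = deltorphin B at 0.9 µM final and 0% = DMSO alone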
Numbers without * were called inactive; . = no result given; + = active, no number.

SMILES	MC4R barr agon	NOD2-RIPK2 inh	TLR4-MyD88 BLA	MC4R antag cAMP	NTR1 ag	TLR9-MyD88 inh	U2OS cAMP counter	MC4R antag conf	others
COc1ccc(-c2cc(C3CCN(Cc4ccc([N+](=O)[O-])cc4)CC3)[nH]n2)cc1	0	-5	0	-3	4	.	.	.
COc1ccc(CNC(=O)Cn2ccc3cc(S(=O)(=O)N4CCCC4)ccc32)cc1OC	-4	0	.	6	0	-9	.	.
O=C1CSC(c2cccnc2)N1Cc1cccnc1 (stereo not drawn)	0	3	.	29*	1	6	3	12
Nc1c(S(=O)(=O)c2ccccc2)c2nc3ccccc3nc2n1/N=C/c1cccc(O)c1	17*	5	-6	35*	21	-4	2	13	MC4R barr ag=10*;MOR DOR agonist=8
CCC(=O)Nc1sc(C(=O)Nc2ccccc2F)c(C)c1C(=O)OC	3	3	8	14	5	-2	.	.
CSCc1cc(C(=O)NCCN2CCOCC2)c(N)s1	.	-4	.	.	.	.	.	.
COCCNC(=O)C(c1ccccc1F)N(C(=O)C(=O)NC1CCCC1)C1CCCCC1 (stereo not drawn)	-1	-13	-1	29*	1	5	-1	-5
O=C(Nc1ccc2c(c1)OCO2)c1cc(C2CCCCN2C(=O)c2ccc3c(c2)CCO3)on1 (stereo not drawn)	0	-7	.	7	.	.	.	.
C=CCn1c(=NC(=O)c2sc3ccccc3c2Cl)sc2cc(S(N)(=O)=O)ccc21	16*	-7	-10	33*	3	7	4	20	MC4R barr ag=8;MOR DOR agonist=2
CSCCC(NC(=O)c1ccc(Cl)cc1)C(=O)OCC(=O)Nc1cc(Cl)ccc1C#N (stereo not drawn)	3	1	5	32*	1	-3	13*	29*
CC(C)(C)c1ccc(C(=O)OC/C(O)=C(\C#N)c2nc3ccccc3s2)cc1	1	-2	-9	29*	2	-5	2	6
COc1cc(CNc2ccc3[nH]c(=O)[nH]c3c2)ccc1OCc1c(F)cccc1Cl	-1	-9	.	1	0	3	.	.
CC1CCCC(C)N1C(=O)COC(=O)CNC(=O)c1ccc(Cl)cc1Cl (stereo not drawn)	-1	-1	.	29*	2	-1	18*	19
COc1ccc(NC(=O)NNC(=O)C(C)Oc2ccc3ccccc3c2)cc1OC (stereo not drawn)	-4	-7	.	-4	1	4	.	.
Nn1c(SCC(=O)N2CCOCC2)nnc1-c1cccnc1	1	-6	.	8	0	10	.	.
Cc1cc(N2CCCC2=O)ccc1S(=O)(=O)Nc1c(C)nn(C)c1C	0	-2	-6	34*	1	-2	1	12
CCC(C)(C)c1ccc(OCCCC[n+]2ccc(C)cc2)c(C(C)(C)CC)c1	.	.	8	.	5	.	.	.
Cc1ccc(Sc2ccc(NC(=O)c3ccc(S(C)(=O)=O)cc3Cl)cc2)cc1	7	-2	2	108*	5	-2	125*	+
O=C(N/N=C/c1ccc(F)cc1)c1cccc(NC(=O)c2ccccc2Cl)c1	-2	3	.	11	-2	-11	.	.
CC(=O)n1cc(N(C(=O)CCl)c2ccc(Cl)cc2)c2ccccc21	13*	9	.	42*	28	.	-17	52*	MC4R barr ag=6;MOR DOR agonist=51*
CC(=O)c1cccc(NC(=S)NC(=O)c2ccccc2Cl)c1	-1	-1	3	30*	0	-4	2	7
O=C(Cc1ccc(Cl)cc1)NCC(=O)N1CCC2(CC1)NCCc1[nH]cnc12	1	-4	.	11	.	2	.	.
CCOC(=O)CSc1nnc(-c2ccc(S(=O)(=O)NCc3cccs3)cc2)o1	4	0	1	39*	0	9	15*	42*
Cc1cccc(C)c1-n1cccc1/C=C1\SC(=S)N(c2cccc(C(=O)O)c2)C1=O	20*	-9	1	37*	4	3	-3	-14	MC4R barr ag=20*;MOR DOR agonist=2
CCn1cc(/C=C(\NC(=O)c2ccc(OC)cc2)C(=O)N2CCN(C)CC2)c2ccccc21	-3	7	.	-7	0	-6	.	.
SMILES	MC4R barr agon	NOD2-RIPK2 inh	TLR4-MyD88 BLA	MC4R antag cAMP	NTR1 ag	TLR9-MyD88 inh	U2OS cAMP counter	MC4R antag conf	others
CC(=O)N(CN1C(=O)c2ccccc2C1=O)c1ccc2c(c1)oc1ccccc12	-1	-4	-2	1	1	-7	.	.
COCCN(C(=O)c1csnn1)C(C(=O)NC1CCCC1)c1ccccc1F (stereo not drawn)	0	3	.	29*	0	-3	-2	-9
CSCCC(NC(=O)c1ccc(Cl)cc1)C(=O)OCC(=O)NCc1ccco1 (stereo not drawn)	-2	-6	.	22	0	-3	.	.
COc1ccc(-c2oc3ccc(N4CCOCC4)cc3c2C#CC2(O)CCCCC2)cc1	19*	-1	.	33*	25	-17	6	20	MC4R barr ag=15*;MOR DOR agonist=5
O=C(CCc1nc(-c2ccccc2Cl)no1)NCCc1ccccc1	1	-17	.	29*	0	-12	-1	2
Cc1nc(SCC(=O)N2CCCCCC2)c2c(=O)n(C)c(=O)n(CC(C)C)c2n1	1	-3	.	33*	.	-12	3	13
COc1cccc(/C=N/Nc2ccc(Cl)nn2)c1OC	-2	-14	.	10	2	-7	.	.
COc1ccc([N+](=O)[O-])cc1NC(=S)NC(=O)C(C)(C)C	-4	-6	-8	6	5	2	.	.
CN(C)CCn1c(=O)n(-c2cccc(Cl)c2)c(=O)c2c3c(sc21)CCCCC3	-3	-14	.	0	2	4	.	.
Cc1ccc2[nH]c(CN3CCC(CO)(CC4CCCCO4)CC3)c(C)c2c1 (stereo not drawn)	1	1	8	-5	0	-8	.	.
